Converted amounts (≈) assume the structure as drawn. A value given as a limit tells only on which side of the number the result lay.

Common to all, as to type: functional
The subject of test [1] is Mycobacterium tuberculosis. As to the kind of experiment: Antimycobacterial activity against Mycobacterium tuberculosis My 331/88 after 14 days by micromethod. As to conditions: My 331/88, 336 h. Summed up: (§1)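 MIC by micromethod at 37 °C, read after 14 and 21 days. Inocula were M. tuberculosis My 331/88 at 10^-3 dilution and M. avium My 330/88 at 10^-5 dilution. Compounds added in DMSO across 1000, 500, 250, 125, 62.5, 32, 16, 8, 4, 2, 1 and 0.5; isoniazid standard in sterile water. MIC taken as the lowest concentration inhibiting growth.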

The subject of test [2] is Mycobacterium kansasii. As to the kind of experiment: Antimycobacterial activity against Mycobacterium kansasii My 6509/96 clinical isolate after 21 days by micromethod. As to conditions: My 6509/96, 504 h.
Test [3] concerns Mycobacterium kansasii. As to the kind of experiment: Antimycobacterial activity against Mycobacterium kansasii My 6509/96 clinical isolate after 7 days by micromethod. As to conditions: My 6509/96, 168 h.
Test [4] deals with Mycobacterium kansasii. Kind of test: Antimycobacterial activity against Mycobacterium kansasii My 235/80 after 14 days by micromethod. As to conditions: My 235/80, 336 h.
Test [5] deals with Mycobacterium kansasii. Kind of test: Antimycobacterial activity against Mycobacterium kansasii My 235/80 after 21 days by micromethod. The note with it: My 235/80, 504 h.
In test [6] the test system is Mycobacterium kansasii. Kind of test: Antimycobacterial activity against Mycobacterium kansasii My 235/80 after 7 days by micromethod. The note with it: My 235/80, 168 h.
The test system of test [7] is Mycobacterium tuberculosis. Kind of test: Antimycobacterial activity against Mycobacterium tuberculosis My 331/88 after 21 days by micromethod. The note with it: My 331/88, 504 h. The method in brief:
as §1

For test [8], the system named is Mycobacterium avium. As to the kind of experiment: Antimycobacterial activity against Mycobacterium avium My 330/88 after 14 days by micromethod. As to conditions: My 330/88, 336 h.
In test [9] the test system is Mycobacterium avium. Kind of test: Antimycobacterial activity against Mycobacterium avium My 330/88 after 21 days by micromethod. The note with it: My 330/88, 504 h.
Test [10] concerns Mycobacterium kansasii. As to the kind of experiment: Antimycobacterial activity against Mycobacterium kansasii My 6509/96 clinical isolate after 14 days by micromethod. The note with it: My 6509/96, 336 h.

As to `COc1ccc(Cl)cc1C(=S)Nc1ccc(Cl)c(Cl)c1`, the MIC was 8 µM (≈ 2.77 µg/mL) in test [1]; 125 µM (≈ 43.3 µg/mL) in [2]; 62.5 µM (≈ 21.7 µg/mL) in test [3]; 62.5 µM (≈ 21.7 µg/mL) in [4]; 62.5 µM (≈ 21.7 µg/mL) in test [5]; 32 µM (≈ 11.1 µg/mL) in test [6]. The MIC came to 8 µM (≈ 2.77 µg/mL) in test [7], 32 µM (≈ 11.1 µg/mL) in test [8], 62.5 µM (≈ 21.7 µg/mL) in test [9] and 125 µM (≈ 43.3 µg/mL) in test [10].
Take `COc1cc(Cl)ccc1C(=O)Nc1ccc([N+](=O)[O-])cc1`: the MIC came out at 250 µM (≈ 76.7 µg/mL) in test [1]; 125 µM (≈ 38.3 µg/mL) in test [2]; 125 µM (≈ 38.3 µg/mL) in [3]; 250 µM (≈ 76.7 µg/mL) in test [4]; 250 µM (≈ 76.7 µg/mL) in test [5]; 125 µM (≈ 38.3 µg/mL) in [6]. In addition, the MIC in [7] amounted to 250 µM (≈ 76.7 µg/mL); in test [8], 250 µM (≈ 76.7 µg/mL); in [9], 250 µM (≈ 76.7 µg/mL); in test [10], 125 µM (≈ 38.3 µg/mL).
`COc1ccc(Cl)cc1C(=O)Nc1cccc(C(F)(F)F)c1`: the MIC was 4 µM (≈ 1.32 µg/mL) in test [1]; 16 µM (≈ 5.28 µg/mL) in test [2]; 4 µM (≈ 1.32 µg/mL) in [3]; 4 µM (≈ 1.32 µg/mL) in test [4]; 16 µM (≈ 5.28 µg/mL) in test [5]; 4 µM (≈ 1.32 µg/mL) in [6]. The minimum inhibitory concentration (MIC) in [7] was 16 µM (≈ 5.28 µg/mL); in test [8] it was 125 µM (≈ 41.2 µg/mL); in test [9], 125 µM (≈ 41.2 µg/mL); in [10] it was 4 µM (≈ 1.32 µg/mL).
Take `COc1ccc(Cl)cc1C(=O)Nc1cccc(Br)c1`: the MIC stood at 125 µM (≈ 42.6 µg/mL) in [1]; 62.5 µM (≈ 21.3 µg/mL) in test [2]; 62.5 µM (≈ 21.3 µg/mL) in test [3]; 62.5 µM (≈ 21.3 µg/mL) in [4]; 62.5 µM (≈ 21.3 µg/mL) in [5]; 62.5 µM (≈ 21.3 µg/mL) in [6]. Further, the MIC turned out to be 125 µM (≈ 42.6 µg/mL) in test [7], 62.5 µM (≈ 21.3 µg/mL) in [8], 62.5 µM (≈ 21.3 µg/mL) in test [9] and 62.5 µM (≈ 21.3 µg/mL) in [10].
In the case of `NNC(=O)c1ccncc1` [ISONIAZID], the MIC in test [1] is 0.5 µM (≈ 0.0686 µg/mL); in [2], 4 µM (≈ 0.549 µg/mL); in test [3], 4 µM (≈ 0.549 µg/mL); in test [4], 200 µM (≈ 27.4 µg/mL); in test [5], 250 µM (≈ 34.3 µg/mL); in test [6] it was > 250 µM. Further, the MIC in test [7] was 0.5 µM (≈ 0.0686 µg/mL); in test [8], 200 µM (≈ 27.4 µg/mL); in test [9], 250 µM (≈ 34.3 µg/mL); in test [10], 4 µM (≈ 0.549 µg/mL).
Take `COc1ccc(Cl)cc1C(=O)Nc1ccc(Br)cc1`: the MIC was determined as 16 µM (≈ 5.45 µg/mL) in [1]; 62.5 µM (≈ 21.3 µg/mL) in test [2]; 32 µM (≈ 10.9 µg/mL) in test [3]; 62.5 µM (≈ 21.3 µg/mL) in [4]; 62.5 µM (≈ 21.3 µg/mL) in test [5]; 62.5 µM (≈ 21.3 µg/mL) in test [6]. Also, the MIC in test [7] is 16 µM (≈ 5.45 µg/mL); in test [8] it was 16 µM (≈ 5.45 µg/mL); in test [9], 32 µM (≈ 10.9 µg/mL); in [10], 62.5 µM (≈ 21.3 µg/mL).
As to `COc1ccc(Cl)cc1C(=S)Nc1ccc([N+](=O)[O-])cc1`, the MIC in test [1] turned out to be 32 µM (≈ 10.3 µg/mL); in [2] it was 250 µM (≈ 80.7 µg/mL); in test [3] it was 125 µM (≈ 40.3 µg/mL); in test [4], 250 µM (≈ 80.7 µg/mL); in test [5], 250 µM (≈ 80.7 µg/mL); in test [6], 125 µM (≈ 40.3 µg/mL). Besides, the minimal inhibitory concentration (MIC) turned out to be 32 µM (≈ 10.3 µg/mL) in test [7], 250 µM (≈ 80.7 µg/mL) in test [8], 250 µM (≈ 80.7 µg/mL) in test [9] and 250 µM (≈ 80.7 µg/mL) in test [10].
For the compound `COc1ccc(Cl)cc1C(=S)Nc1ccc(C(F)(F)F)cc1`, the MIC was 16 µM (≈ 5.53 µg/mL) in test [1]; 16 µM (≈ 5.53 µg/mL) in test [2]; 8 µM (≈ 2.77 µg/mL) in test [3]; 16 µM (≈ 5.53 µg/mL) in test [4]; 32 µM (≈ 11.1 µg/mL) in test [5]; 8 µM (≈ 2.77 µg/mL) in test [6]. The MIC in test [7], in [8], in test [9] and in test [10] was 16 µM (≈ 5.53 µg/mL) in each case.
For `COc1ccc(Cl)cc1C(=S)Nc1cccc(C(F)(F)F)c1`, the MIC in test [1] was found to be 16 µM (≈ 5.53 µg/mL); in test [2], 16 µM (≈ 5.53 µg/mL); in test [3] it was 8 µM (≈ 2.77 µg/mL); in test [4], 16 µM (≈ 5.53 µg/mL); in test [5], 16 µM (≈ 5.53 µg/mL); in test [6], 8 µM (≈ 2.77 µg/mL). For the same compound, the MIC worked out at 16 µM (≈ 5.53 µg/mL) in [7], 32 µM (≈ 11.1 µg/mL) in test [8], 32 µM (≈ 11.1 µg/mL) in test [9] and 16 µM (≈ 5.53 µg/mL) in test [10].
For the compound `COc1ccc(Cl)cc1C(=O)Nc1ccc([N+](=O)[O-])cc1`, the MIC in test [1], in [2], in [3], in [4], in [5] and in test [6] was 125 µM (≈ 38.3 µg/mL) each time. For the same compound, the MIC in test [7], in [8], in [9] and in test [10] was 125 µM (≈ 38.3 µg/mL) throughout.
`COc1ccc(Cl)cc1C(=S)Nc1cccc(Br)c1`: the MIC was found to be 32 µM (≈ 11.4 µg/mL) in test [1]; 32 µM (≈ 11.4 µg/mL) in [2]; 32 µM (≈ 11.4 µg/mL) in test [3]; 32 µM (≈ 11.4 µg/mL) in [4]; 32 µM (≈ 11.4 µg/mL) in test [5]; 16 µM (≈ 5.71 µg/mL) in test [6]. Besides, the MIC in test [7], in [8], in [9] and in test [10] was 32 µM (≈ 11.4 µg/mL) in each case.
In the case of `COc1ccc(Cl)cc1C(=S)Nc1cccc([N+](=O)[O-])c1`, the MIC in test [1] amounted to 250 µM (≈ 80.7 µg/mL); in test [2], 250 µM (≈ 80.7 µg/mL); in test [3], 62.5 µM (≈ 20.2 µg/mL); in [4] it was 250 µM (≈ 80.7 µg/mL); in test [5], 250 µM (≈ 80.7 µg/mL); in test [6] it was 62.5 µM (≈ 20.2 µg/mL). The MIC in test [7], in test [8], in test [9] and in [10] was 250 µM (≈ 80.7 µg/mL) throughout.
With `COc1ccc(Cl)cc1C(=S)Nc1ccc(Br)cc1`, the MIC in [1] turned out to be 16 µM (≈ 5.71 µg/mL); in test [2], 32 µM (≈ 11.4 µg/mL); in test [3], 16 µM (≈ 5.71 µg/mL); in [4], 250 µM (≈ 89.2 µg/mL); in [5] it was 250 µM (≈ 89.2 µg/mL); in test [6] it was 62.5 µM (≈ 22.3 µg/mL). The MIC was determined as 16 µM (≈ 5.71 µg/mL) in [7], 16 µM (≈ 5.71 µg/mL) in [8], 16 µM (≈ 5.71 µg/mL) in test [9] and 32 µM (≈ 11.4 µg/mL) in [10].
On to `COc1cc(Cl)ccc1C(=O)Nc1ccc(Cl)c(Cl)c1`, for which the MIC in test [1], in test [2], in [3], in test [4], in [5] and in [6] was 125 µM (≈ 41.3 µg/mL) in each case. Moreover, the MIC in test [7], in test [8], in [9] and in [10] was 125 µM (≈ 41.3 µg/mL) throughout.
Consider `COc1cc(Cl)ccc1C(=O)Nc1cccc(Cl)c1`, for which the MIC in test [1] came out at 125 µM (≈ 37 µg/mL); in test [2], 125 µM (≈ 37 µg/mL); in test [3] it was 62.5 µM (≈ 18.5 µg/mL); in [4] it was 32 µM (≈ 9.48 µg/mL); in test [5] it was 32 µM (≈ 9.48 µg/mL); in test [6], 8 µM (≈ 2.37 µg/mL). Moreover, the MIC in [7] came out at 125 µM (≈ 37 µg/mL); in [8], 8 µM (≈ 2.37 µg/mL); in test [9] it was 32 µM (≈ 9.48 µg/mL); in test [10], 62.5 µM (≈ 18.5 µg/mL).
As for `COc1ccc(Cl)cc1C(=S)Nc1cccc(Cl)c1`, the MIC in [1] was found to be 16 µM (≈ 5 µg/mL); in test [2], 32 µM (≈ 9.99 µg/mL); in [3] it was 16 µM (≈ 5 µg/mL); in [4], 16 µM (≈ 5 µg/mL); in test [5] it was 16 µM (≈ 5 µg/mL); in [6], 8 µM (≈ 2.5 µg/mL). Besides, the MIC in [7] was 16 µM (≈ 5 µg/mL); in test [8], 32 µM (≈ 9.99 µg/mL); in test [9] it was 32 µM (≈ 9.99 µg/mL); in [10] it was 16 µM (≈ 5 µg/mL).
Regarding `COc1cc(Cl)ccc1C(=O)Nc1cccc([N+](=O)[O-])c1`, the MIC in test [1] worked out at 125 µM (≈ 38.3 µg/mL); in test [2] it was 125 µM (≈ 38.3 µg/mL); in [3] it was 125 µM (≈ 38.3 µg/mL); in test [4], 250 µM (≈ 76.7 µg/mL); in test [5] it was 250 µM (≈ 76.7 µg/mL); in [6], 125 µM (≈ 38.3 µg/mL). The MIC in test [7], in test [8], in [9] and in [10] was 125 µM (≈ 38.3 µg/mL) throughout.

The values are drawn from ChEMBL document CHEMBL2086318, “Synthesis and in vitro antimycobacterial activity of 2-methoxybenzanilides and their thioxo analogues” (Eur J Med Chem, 2012).
